Source: ChEMBL document CHEMBL1153392, “Identification of a metabolically stable triazolopyrimidine-based dihydroorotate dehydrogenase inhibitor with antimalarial activity in mice” (J Med Chem, 2009)
Active and inactive are the calls of the source. The calls are words filed in the database; no cut-off is given here.

Key:
Plasmodium berghei [1] = test: Inhibition of Plasmodium berghei ANKA DHODH
Procedure, shortened: (§1)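 Truncated soluble enzyme expressed in E. coli and purified. DCIP (0.12 mM) reduction followed at 600 nm with 5-10 nM enzyme, 0.2 mM L-dihydroorotate and 0.02 mM CoQD in 100 mM HEPES pH 8.0, 150 mM NaCl, 10% glycerol, 0.1% Triton, 20 °C. Triplicate points per concentration; IC50 fitted.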

[2] = biological target: Dihydroorotate dehydrogenase (quinone), mitochondrial (Homo sapiens, UniProt Q02127); test: Inhibition of human DHODH; procedure, shortened: as §1
Dihydroorotate dehydrogenase (quinone), mitochondrial, sequence (Q02127 whole entry): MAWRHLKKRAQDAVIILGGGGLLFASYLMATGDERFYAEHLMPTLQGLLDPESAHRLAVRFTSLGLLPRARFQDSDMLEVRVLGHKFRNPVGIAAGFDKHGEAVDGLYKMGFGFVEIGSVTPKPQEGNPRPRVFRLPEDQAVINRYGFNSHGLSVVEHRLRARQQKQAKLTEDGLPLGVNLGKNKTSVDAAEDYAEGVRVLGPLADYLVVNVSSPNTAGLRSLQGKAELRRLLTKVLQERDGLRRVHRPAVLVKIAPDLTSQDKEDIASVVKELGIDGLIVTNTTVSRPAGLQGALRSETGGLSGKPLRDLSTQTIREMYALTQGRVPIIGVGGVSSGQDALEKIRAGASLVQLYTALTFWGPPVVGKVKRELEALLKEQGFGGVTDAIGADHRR

Plasmodium falciparum = test: Antiplasmodial activity against Plasmodium falciparum 3D7 by [3H]hypoxanthine uptake; type: functional, organism-based
Procedure, shortened: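 Proliferation of drug-treated infected erythrocytes measured by [3H]hypoxanthine uptake over a range of inhibitor concentrations, triplicate points per concentration. EC50 derived from a Hill-slope logistic fit.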

[3] = biological target: T1, Dihydroorotate dehydrogenase (Plasmodium falciparum, UniProt Q54A96); test: Inhibition of Plasmodium falciparum DHODH
T1 sequence (Q54A96 whole entry): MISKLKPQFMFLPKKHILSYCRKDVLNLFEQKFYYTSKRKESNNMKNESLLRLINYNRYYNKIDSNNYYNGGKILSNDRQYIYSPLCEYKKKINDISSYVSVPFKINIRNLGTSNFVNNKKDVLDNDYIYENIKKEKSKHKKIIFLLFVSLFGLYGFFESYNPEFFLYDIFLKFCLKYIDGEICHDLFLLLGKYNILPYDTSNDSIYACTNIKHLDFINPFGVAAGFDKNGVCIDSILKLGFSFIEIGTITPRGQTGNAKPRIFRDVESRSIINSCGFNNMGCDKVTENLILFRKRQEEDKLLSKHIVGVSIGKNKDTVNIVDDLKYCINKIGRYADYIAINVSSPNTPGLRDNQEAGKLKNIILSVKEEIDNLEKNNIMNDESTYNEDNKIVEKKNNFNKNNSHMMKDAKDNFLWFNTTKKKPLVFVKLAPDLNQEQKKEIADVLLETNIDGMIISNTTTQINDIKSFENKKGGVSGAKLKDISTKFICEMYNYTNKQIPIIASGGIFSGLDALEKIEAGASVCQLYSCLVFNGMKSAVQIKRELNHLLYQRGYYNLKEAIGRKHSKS
Procedure, shortened: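 Truncated soluble recombinant enzyme expressed in E. coli. Triplicate points per inhibitor concentration; IC50 from fit to Vi = Vo/(1+[I]/IC50).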

Liver microsomes [4] = details: human, 1 µM
Liver microsomes [5] = details: human, 1 µM; remark: listed apart in the source
Mus musculus [6] = test: Plasma concentration in Swiss mouse at 20 mg/kg, po administered as single dose; type: ADME, organism-based; design: dose 20 mg/kg, route oral; details: in vivo
Procedure, shortened: (§2)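 Nonfasted male Swiss outbred mice, 23-33 g, fed ad libitum. Single oral gavage as a suspension in 0.5% CMC, 0.5% benzyl alcohol, 0.4% Tween-80. One cardiac-puncture blood sample per mouse per time point. Plasma analysed by LC-MS/MS after acetonitrile precipitation, with diazepam as internal standard and a plasma calibration curve. PK parameters taken from mean concentration-time profiles.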

[7] = Plasma concentration in Swiss mouse at 50 mg/kg, po administered as single dose for 16 hrs; type: ADME, organism-based; design: dose 50 mg/kg, route oral; procedure, shortened: as §2
[8] = Half life in Swiss mouse at 50 mg/kg, po administered as single dose; type: ADME, organism-based; design: dose 50 mg/kg, route oral; details: in vivo; procedure, shortened: as §2
Mus musculus [9] = test: Toxicity in Plasmodium berghei NK65 infected BALB/c mice (Mus musculus) at 50 mg/kg, perorally qd for 4 days measured on day 5 postinfection; type: organism-based; design: dose 50 mg/kg, route oral; details: in vivo, po, 96 h
Procedure, shortened: (§3)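 P. berghei-infected female BALB/c mice dosed by oral gavage in 0.5% CMC/0.4% Tween-80/0.5% benzyl alcohol. Tail bleeds and body weighing done daily. Animals monitored for ill effects and euthanized when the no-drug controls lost 20% of their pre-infection body weight.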

Plasmodium berghei [10] = test: (§4) Antimalarial activity as reduced growth at day 5 in Plasmodium berghei NK65 infected BALB/c mice (Mus musculus) at 50 mg/kg peroral dose over 4 days; type: functional; design: scale not given: the % may be the effect or the level left; details: route oral
Procedure, shortened: (§5)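 Female BALB/c mice, 8-10 weeks old, infected ip with 2 × 10^7 infected erythrocytes 24 h before the first dose; ≥0.1% parasitemia confirmed first. Dosing by oral gavage in 0.5% CMC/0.4% Tween-80/0.5% benzyl alcohol, once daily (n = 3) or twice daily (n = 5) on days 1-4, with vehicle controls. Parasitemia counted daily from Wright-Giemsa thin tail-blood smears; suppression reported on day 5.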

Plasmodium berghei [11] = test: as §4; type: functional; design: scale not given: the % may be the effect or the level left; details: route oral; procedure, shortened: as §5; remark: listed apart in the source
Mus musculus [12] = test: Toxicity in Plasmodium berghei NK65 infected BALB/c mice (Mus musculus) at 50 mg/kg, perorally bid for 4 days measured on day 5 postinfection; type: organism-based; design: dose 50 mg/kg, route oral; details: in vivo, po, 96 h; procedure, shortened: as §3
Mus musculus [13] = test: Toxicity in Swiss mouse at 50 mg/kg, po administered as single dose; type: organism-based; design: dose 50 mg/kg, route oral; details: in vivo
Procedure, shortened: (§6)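 Nonfasted male Swiss outbred mice, 23-33 g, given a single oral gavage dose suspended in 0.5% CMC/0.5% benzyl alcohol/0.4% Tween-80, then watched for adverse reactions over the plasma sampling period.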

Mus musculus [14] = test: Toxicity in Swiss mouse at 20 mg/kg, po administered as single dose; type: organism-based; design: dose 20 mg/kg, route oral; details: in vivo; procedure, shortened: as §6
Mus musculus [15] = test: Plasma concentration in Swiss mouse at 50 mg/kg, po administered as single dose; type: ADME, organism-based; design: dose 50 mg/kg, route oral; details: in vivo; procedure, shortened: as §2
Plasmodium berghei [16] = test: Antimalarial activity as reduced parasitaemia against Plasmodium berghei NK65 infected BALB/c mice (Mus musculus) at 100 mg/kg peroral dose at 10x4hrs then 6x6hrs; type: functional, organism-based; design: dose 100 mg/kg
Procedure, shortened: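 Female BALB/c mice, 8-10 weeks old, infected ip with 2 × 10^7 infected erythrocytes 24 h before dosing; ≥0.1% parasitemia verified. Oral gavage in 0.5% CMC/0.4% Tween-80/0.5% benzyl alcohol every 4 h × 10 doses, then every 6 h × 6 doses (n = 6 per group), against vehicle controls. Parasitemia counted daily by light microscopy of Wright-Giemsa stained thin tail-blood smears.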

Mus musculus [17] = test: Toxicity in Plasmodium berghei NK65 infected BALB/c mice (Mus musculus) at 100 mg/kg, perorally administered every 4 hrs x 10 doses followed by every 6 hrs x 6 doses schedule; type: organism-based; design: dose 100 mg/kg, route oral; details: in vivo, po; procedure, shortened: as §3
[18] = Plasma concentration in Swiss mouse at 50 mg/kg, po administered as single dose for 240 mins; type: ADME, organism-based; design: dose 50 mg/kg, route oral; details: read-out: C0; procedure, shortened: as §2

Compound	IC50 (Plasmodium berghei [1]) [µM]	EC50 (Plasmodium falciparum) [µM]	IC50 [3] [µM]	also measured
Cc1cc(Nc2ccc(C(F)(F)F)c(F)c2)n2ncnc2n1	0.26	1.3	0.077	IC50 [2]: > 100 µM; t1/2 (Liver microsomes [4]): 360 min; CL (Liver microsomes [5]): 0.0048 mL/min/mg
Cc1cc(Nc2ccccc2F)n2ncnc2n1	> 100	> 50	> 100	
Cc1cc(Nc2cc(F)cc(F)c2)n2ncnc2n1	21		9.4	
Cc1cc(Nc2ccccc2Cl)n2ncnc2n1	> 100	30	> 100	
Cc1cc(Nc2cc(C(F)(F)F)cc(C(F)(F)F)c2)n2ncnc2n1	> 100	> 5	> 100	
Cc1cc(Nc2ccc(C)c(C(F)(F)F)c2)n2ncnc2n1	7.3		1.55	IC50 [2]: > 100 µM
Cc1cc(Nc2ccccc2C(F)(F)F)n2ncnc2n1	> 100		> 100	
Cc1cc(Nc2ccc([N+](=O)[O-])cc2)n2ncnc2n1	3.7		4.3	
Cc1ccc(Nc2cc(C)nc3ncnn23)cc1	16	6.4	4.2	
Cc1cc(Nc2c(F)cccc2F)n2ncnc2n1	> 100	> 50	> 100	
Cc1cc(Nc2cccc(Cl)c2)n2ncnc2n1			1.4	t1/2 (Liver microsomes [4]): 45 min; CL (Liver microsomes [5]): 0.038 mL/min/mg
Cc1cc(Nc2ccccc2C#N)n2ncnc2n1	> 100	25	> 100	
Cc1cc(Nc2ccc(F)c(F)c2)n2ncnc2n1	10	> 50	8	
Cc1cc(Nc2ccc(C)c(C)c2)n2ncnc2n1	4		0.35	IC50 [2]: > 100 µM; t1/2 (Liver microsomes [4]): 23 min; CL (Liver microsomes [5]): 0.077 mL/min/mg
Cc1cc(Nc2cc(F)c(F)cc2F)n2ncnc2n1	> 100	> 50	17	
COc1ccc(Nc2cc(C)nc3ncnn23)cc1	> 50	14	4.6	
Cc1cc(Nc2ccc(OC(F)(F)F)cc2)n2ncnc2n1	4		1.2	IC50 [2]: > 100 µM
Cc1cc(Nc2ccc(-c3ccccc3)cc2)n2ncnc2n1		> 50	5.3	
Cc1cc(Nc2ccc(Br)c(C(F)(F)F)c2)n2ncnc2n1	1.5	2.6	0.45	IC50 [2]: > 100 µM; t1/2 (Liver microsomes [4]): 130 min; CL (Liver microsomes [5]): 0.014 mL/min/mg
Cc1cc(Nc2ccc(Cl)cc2)n2ncnc2n1	5.7	12	1.6	IC50 [2]: > 100 µM
Cc1cc(Nc2ccccc2C)n2ncnc2n1	> 100	> 50	> 100	

Compound	IC50 (Plasmodium berghei [1]) [µM]	EC50 (Plasmodium falciparum) [µM]	IC50 [3] [µM]	also measured
Cc1cc(Nc2ccc(C(F)(F)F)cc2)n2ncnc2n1				concentration (Mus musculus [6]): 7.9 µM; concentration at 16 h [7]: 1000 nM; half-life [8]: 180 min; Activity (Mus musculus [9]): Non-toxic; Activity (Plasmodium berghei [10]): 95%; Activity (Plasmodium berghei [11]): 71%; Activity (Mus musculus [12]): Non-toxic; Activity (Mus musculus [13]): Non-toxic; Activity (Mus musculus [14]): Non-toxic; concentration (Mus musculus [15]): 27600 nM; t1/2 (Liver microsomes [4]): 230 min; CL (Liver microsomes [5]): 0.0075 mL/min/mg
Cc1cc(Nc2ccc(OC(F)F)cc2)n2ncnc2n1	25	8.2	2.8	
Cc1cc(Nc2ccc(C)c(F)c2)n2ncnc2n1	3.2	3.6	0.86	IC50 [2]: > 100 µM; t1/2 (Liver microsomes [4]): 36 min; CL (Liver microsomes [5]): 0.049 mL/min/mg
Cc1cc(Nc2ccc(Cl)c(C(F)(F)F)c2)n2ncnc2n1	2.4	> 5	0.8	IC50 [2]: > 100 µM; t1/2 (Liver microsomes [4]): 130 min; CL (Liver microsomes [5]): 0.013 mL/min/mg
Cc1ccc(Nc2cc(C)nc3ncnn23)c(F)c1	> 100	35	27	
Cc1cc(Nc2c(F)c(F)cc(F)c2F)n2ncnc2n1	> 100	> 50	> 100	
Cc1cc(Nc2ccc3ccccc3c2)n2ncnc2n1				Activity (Plasmodium berghei [16]): inactive; Activity (Mus musculus [17]): Non-toxic; concentration (Mus musculus [15]): 2000 nM; t1/2 (Liver microsomes [4]): 18 min; CL (Liver microsomes [5]): 0.096 mL/min/mg
Cc1cc(Nc2c(F)c(F)c(F)c(F)c2F)n2ncnc2n1	> 100	> 50	> 100	
Cc1cc(Nc2ccc(Br)cc2)n2ncnc2n1	1.3	4.2	0.78	IC50 [2]: > 100 µM
Cc1cc(Nc2cc(F)ccc2F)n2ncnc2n1	> 100	> 50	> 50	
Cc1cc(Nc2ccc3cc4ccccc4cc3c2)n2ncnc2n1				concentration at 4 h [18]: 1000 nM; Activity (Plasmodium berghei [16]): inactive; Activity (Mus musculus [17]): Non-toxic; concentration (Mus musculus [15]): 2000 nM; t1/2 (Liver microsomes [4]): 43 min; CL (Liver microsomes [5]): 0.037 mL/min/mg
Cc1cc(Nc2cccc(F)c2)n2ncnc2n1	> 100	34	9.2	t1/2 (Liver microsomes [4]): 97 min; CL (Liver microsomes [5]): 0.018 mL/min/mg
Cc1cc(Nc2ccc(F)c(C)c2)n2ncnc2n1	21	8.7	4.6	
Cc1cc(Nc2cccc(F)c2F)n2ncnc2n1	> 100		39	
Cc1cc(Nc2cccc(C(F)(F)F)c2)n2ncnc2n1	55	19	14	t1/2 (Liver microsomes [4]): 60 min; CL (Liver microsomes [5]): 0.029 mL/min/mg
Cc1cc(Nc2ccc(F)c(F)c2F)n2ncnc2n1	> 100	> 50	29	
Cc1cc(Nc2ccc(C#N)c(C(F)(F)F)c2)n2ncnc2n1	11	8.8	4.9	t1/2 (Liver microsomes [4]): 280 min; CL (Liver microsomes [5]): 0.0062 mL/min/mg
Cc1cccc(Nc2cc(C)nc3ncnn23)c1	> 100	37	4.9	
Cc1cc(Nc2ccc(Cc3ccccc3)cc2)n2ncnc2n1	> 100	5	2.2	
Cc1cc(Nc2c(F)cc(F)cc2F)n2ncnc2n1	> 100		> 100	
Cc1cc(Nc2ccc(F)cc2)n2ncnc2n1	> 100	50	19	
